Source: PubChem BioAssay
Shown are actives, neighbours in structure and some others; about 1.5% of the full set was active somewhere.
AF4-AF9 inh: MLL-AF4/AF9 protein interaction inhibition | P42568 | AlphaScreen, biotin-AF4 peptide binding to FLAG-AF9 | inhibition, % at 10 µM | 350,000 compounds, 0.47% hits | AID 651704;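 active means every replicate reaching a set inhibition limit, whatever the replicate mean, cut at about 25% in these data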;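 further: 0% = plate neutral control median and 100% = total signal loss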
RAD52 anneal inh: blocks human RAD52 DNA annealing; 360,000 compounds, 0.46% hits; recombinant RAD52 DNA annealing, FRET fluorescence; inhibition, % at 18.7 µM; P43351;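 active means every replicate showing at least 50% inhibition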
dFosB act-1: activators of mouse delta FosB homodimer. activation, % at 25 µM. 340,000 compounds, 0.99% hits. purified delta FosB, TAMRA-CDK5 oligo fluorescence polarization; percent of positive-control signal above neutral wells. P13346;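 active means mean activation above about 17%, with every replicate also reaching it, limit read from the data, passing the limit was not always enough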
Target sequence (P13346 whole entry, looked up): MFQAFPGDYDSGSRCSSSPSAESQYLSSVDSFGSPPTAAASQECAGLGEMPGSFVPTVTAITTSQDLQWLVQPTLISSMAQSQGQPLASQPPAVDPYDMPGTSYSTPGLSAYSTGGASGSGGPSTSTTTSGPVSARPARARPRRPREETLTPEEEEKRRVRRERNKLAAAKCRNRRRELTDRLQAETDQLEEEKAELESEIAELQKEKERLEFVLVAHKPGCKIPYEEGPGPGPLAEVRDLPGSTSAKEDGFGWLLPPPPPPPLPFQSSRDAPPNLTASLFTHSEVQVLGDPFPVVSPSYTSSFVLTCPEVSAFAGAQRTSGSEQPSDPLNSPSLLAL
RAD54 branch: blocks human RAD54 Holliday junction branch migration; Q92698; FAM/BHQ fluorescence; inhibition, % at 10.4 µM; 360,000 compounds, 0.14% hits; AID 602329;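 active means mean normalized replicate activity at least 40 and at least half of replicates scoring 40 or more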;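 further: 0% = median of neutral control wells and 100% = median of positive control wells; inhibitors cause a drop in the FAM fluorescence signal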
S100A4 MyoIIA: inhibitors of human S100A4 binding to myosin IIA peptide. P26447. S100A4/TAMRA-MyoIIA peptide fluorescence polarization. inhibition, % at 10.7 µM. 360,000 compounds, 0.14% hits. AID 652163;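 active means mean inhibition of at least 70% across replicates, with every replicate also reaching that level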
Target sequence (P26447 whole entry, looked up): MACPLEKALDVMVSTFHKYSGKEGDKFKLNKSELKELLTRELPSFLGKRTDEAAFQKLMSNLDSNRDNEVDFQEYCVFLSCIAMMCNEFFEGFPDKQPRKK
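assay system = human S100A4 monomer with TAMRA-labelled myosin IIA peptide | also added = labelled myosin peptide probe, 5 nM | incubation = 5 min between mix addition and reading | control set = DMSO and TFP controls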
dFosB act-2: enhances mouse delta FosB homodimer binding to DNA; purified delta FosB, TAMRA-CDK5 oligo fluorescence polarization; normalised: neutral wells 0, positive control 100; activation, % at 24.9 µM; 2,400 tested, under 10 active; shares compounds with dFosB act-1;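 active means highest replicate activation at or above 34% and every replicate reaching that threshold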;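 further: higher polarization means more probe DNA bound by delta FosB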
* = called active by the depositor; ? = inconclusive; nt = no result given.

SMILES	AF4-AF9 inh	RAD52 anneal inh	dFosB act-1	RAD54 branch	S100A4 MyoIIA	dFosB act-2
COc1cc(OC)cc(C(=O)Nc2cccc(-c3ccc(N4CCOCC4)nn3)c2)c1	-12	-21	20*	-1	-1	2
NC(=O)c1ccc(NC(=O)COC(=O)/C=C/c2ccc3c(c2)OCO3)cc1	3	-20	24*	-12	0	2
COc1cccc(C(=O)N=c2sc3cc(S(C)(=O)=O)ccc3n2C)c1	1	-7	27*	nt	1	2
Cc1noc(C)c1NC(=O)Nc1ccc2c(c1)C(=O)N([C@H](C)CO)C[C@@H](C)[C@H](CN(C)C(=O)Nc1ccc3c(c1)OCO3)O2	-2	-2	nt	8	10	nt
COc1cc(C(=O)NCc2ccc(C)cc2)ccc1OCc1c(C)noc1C	nt	nt	25*	nt	nt	6
Cc1ccccc1C(=O)Nc1nnc(CC(=O)N/N=C/c2ccco2)s1	-4	-11	40*	nt	-8	5
CCn1cc(C(=O)NP(=O)(Nc2ccc(C)cc2)Nc2ccc(C)cc2)c2ccccc21	-7	-7	36*	3	6	-4
COc1ccccc1NC(=O)N1CC(=O)N2[C@H](CO)[C@H](c3ccc(-c4cccc(C)c4)cc3)[C@@H]2C1	2	-19	nt	nt	6	nt
CO[C@H]1CN(C)C(=O)c2ccc(NC(=O)c3ccccc3F)cc2OC[C@H](C)N(CC2CC2)C[C@@H]1C	-7	19	nt	nt	-7	nt
COc1ccc2c(c1)c(=O)c(C(=O)c1ccc(F)cc1)cn2CC(=O)Nc1ccc(F)cc1	?	-11	20*	1	-1	-3
Cc1cccc(C)c1OCC(O)CN1CCC(CN2C(=O)c3cccc4cccc(c34)C2=O)CC1 (stereo unspecified)	nt	nt	74*	16	nt	6
Cc1ccccc1-c1ccc(C2[C@@H]3CN(C(=O)C4CCOCC4)C[C@H]2N3)cc1 (stereo partly specified)	-6	0	nt	nt	5	nt
CC(C)C#Cc1ccc2c(c1)O[C@H](CN(C)Cc1cncnc1)[C@H](C)CN([C@@H](C)CO)S2(=O)=O	1	5	nt	-1	-2	nt
CCOC(=O)c1sc(NC(=O)CCc2ccc(OC)cc2)nc1C	-2	-1	25*	-4	-2	0
CN(C)C(=O)C[C@H]1CC[C@@H]2[C@H](COc3ccc(NC(=O)C4CC4)cc3C(=O)N2C)O1	-1	-6	nt	7	-5	nt
O=C(NNC(=S)Nc1ccccc1)c1cc(-c2cccnc2)nc2ccccc12	4	-39	-23	nt	11	nt
Cc1cccc(NC(=O)CCC(=O)Nc2nnc(C3CCCCC3)s2)c1	-10	-11	30*	7	2	4
C[C@@H]1CN([C@@H](C)CO)C(=O)c2cc(NC(=O)CCC(F)(F)F)ccc2O[C@H]1CN(C)S(=O)(=O)c1cccs1	-3	9	nt	21	2	nt
Cc1cccc(/C=N/NC(=O)c2ccc(NC(=O)c3ccc(Cl)cc3)cc2)n1	1	-13	41*	-9	-2	7
O=C(C[C@@H]1CC[C@@H](NC(=O)Nc2ccccc2F)[C@@H](CO)O1)NCc1ccc(-c2ccccc2)cc1	-3	8	nt	nt	-3	nt
O=C(C[n+]1ccc2ccccc2c1)c1cccc2ccccc12	4	-8	-3	nt	1	nt
CCOC(=O)c1c(C)[nH]c(C(=O)OC(C)C(=O)Nc2ccc(C)cc2)c1C (stereo unspecified)	-4	-16	nt	9	-10	nt
O=C(Cc1ccccc1F)Nc1nc(-c2cccnc2)cs1	0	-1	39*	nt	-1	6
C[C@H](CO)N1C[C@H](C)[C@H](CN(C)Cc2ccccc2)OCCCC[C@H](C)Oc2ccc(N(C)C)cc2C1=O	6	-12	nt	1	6	nt
CN(C)c1nc(NCc2ccccc2)nc(N/N=C/c2ccc3c(c2)OCO3)n1	nt	nt	58*	nt	nt	2
SMILES	AF4-AF9 inh	RAD52 anneal inh	dFosB act-1	RAD54 branch	S100A4 MyoIIA	dFosB act-2
COc1ccc(Br)cc1CNC(=O)CN1C(=O)C(c2ccccc2)Oc2cccnc21 (stereo unspecified)	1	-24	27*	-17	-3	1
COc1cc(C(=O)N/N=C/c2ccc(OC(=O)c3ccccc3Cl)c(OC)c2)ccc1O	nt	nt	25*	-5	nt	2
C[C@H]1CN([C@@H](C)CO)C(=O)c2cc(NC(=O)CCCN(C)C)ccc2O[C@H]1CN(C)Cc1ccc(Oc2ccccc2)cc1	?	16	nt	0	0	nt
Cc1nc2c(sc(=S)n2Cc2ccco2)c(=O)n1CC(=O)Nc1ccccc1F	-3	-12	83*	-9	3	-1
C[C@@H]1CN([C@@H](C)CO)C(=O)Cc2cc(NC(=O)Cn3cnnn3)ccc2O[C@H]1CN(C)Cc1ccc2c(c1)OCO2	6	8	nt	1	2	nt
OCCSc1nc(-c2ccccc2)nc2ccc(F)cc12	-1	-6	-42	nt	-10	nt
O=C(C[C@H]1C=C[C@@H](NS(=O)(=O)c2ccc(F)cc2)[C@@H](CO)O1)NCCN1CCCCC1	1	-3	nt	8	-6	nt
CCOc1ccc(-c2c(C(=O)N/N=C/c3cccc(Br)c3)nnn2-c2nonc2N)cc1	-2	-4	55*	8	-1	1
CC(=O)Nc1sc(C)c(C)c1C(=O)OCC(=O)Nc1cc(S(C)(=O)=O)ccc1Cl	-4	-35	56*	-15	2	-1
COc1cccc(CNC(=O)C[C@H]2C=C[C@@H](NC(=O)C3CC3)[C@H](CO)O2)c1	-1	-5	nt	1	-18	nt
CC(=C/c1ccccc1)/C=N/NC(=O)c1nnn(-c2nonc2N)c1CN1CCC(C)CC1	0	-14	-12	-8	-1	nt
CC(/C=N/NC(=O)COc1ccccc1C)=N\NC(=O)COc1ccccc1C	-2	-5	22*	0	-4	-2
CO[C@H]1CN(C)C(=O)c2ccc(NC(=O)C3CCCC3)cc2OC[C@H](C)N(C)C[C@@H]1C	-5	4	nt	nt	0	nt
Cc1ccc(CNC(=O)c2ccc(NC(=O)C3=CSCCO3)cc2)cc1	2	-15	28*	8	0	-8
Nc1nnnn1CC(=O)N/N=C/c1cc([N+](=O)[O-])ccc1Cl	-1	-10	2	nt	-2	nt
O=C(NC(=S)Nc1nc(-c2ccccc2)cs1)c1cccnc1	1	5	1	nt	-4	nt
